The record followed here is article PMC6287304 (Antiviral Chemistry & Chemotherapy, 2018).

Common to all, as to format: biochemical
One assay has as its target T1, HCMV DNA pol (Human cytomegalovirus, UniProt P08546).
T1 sequence (P08546 1-1242): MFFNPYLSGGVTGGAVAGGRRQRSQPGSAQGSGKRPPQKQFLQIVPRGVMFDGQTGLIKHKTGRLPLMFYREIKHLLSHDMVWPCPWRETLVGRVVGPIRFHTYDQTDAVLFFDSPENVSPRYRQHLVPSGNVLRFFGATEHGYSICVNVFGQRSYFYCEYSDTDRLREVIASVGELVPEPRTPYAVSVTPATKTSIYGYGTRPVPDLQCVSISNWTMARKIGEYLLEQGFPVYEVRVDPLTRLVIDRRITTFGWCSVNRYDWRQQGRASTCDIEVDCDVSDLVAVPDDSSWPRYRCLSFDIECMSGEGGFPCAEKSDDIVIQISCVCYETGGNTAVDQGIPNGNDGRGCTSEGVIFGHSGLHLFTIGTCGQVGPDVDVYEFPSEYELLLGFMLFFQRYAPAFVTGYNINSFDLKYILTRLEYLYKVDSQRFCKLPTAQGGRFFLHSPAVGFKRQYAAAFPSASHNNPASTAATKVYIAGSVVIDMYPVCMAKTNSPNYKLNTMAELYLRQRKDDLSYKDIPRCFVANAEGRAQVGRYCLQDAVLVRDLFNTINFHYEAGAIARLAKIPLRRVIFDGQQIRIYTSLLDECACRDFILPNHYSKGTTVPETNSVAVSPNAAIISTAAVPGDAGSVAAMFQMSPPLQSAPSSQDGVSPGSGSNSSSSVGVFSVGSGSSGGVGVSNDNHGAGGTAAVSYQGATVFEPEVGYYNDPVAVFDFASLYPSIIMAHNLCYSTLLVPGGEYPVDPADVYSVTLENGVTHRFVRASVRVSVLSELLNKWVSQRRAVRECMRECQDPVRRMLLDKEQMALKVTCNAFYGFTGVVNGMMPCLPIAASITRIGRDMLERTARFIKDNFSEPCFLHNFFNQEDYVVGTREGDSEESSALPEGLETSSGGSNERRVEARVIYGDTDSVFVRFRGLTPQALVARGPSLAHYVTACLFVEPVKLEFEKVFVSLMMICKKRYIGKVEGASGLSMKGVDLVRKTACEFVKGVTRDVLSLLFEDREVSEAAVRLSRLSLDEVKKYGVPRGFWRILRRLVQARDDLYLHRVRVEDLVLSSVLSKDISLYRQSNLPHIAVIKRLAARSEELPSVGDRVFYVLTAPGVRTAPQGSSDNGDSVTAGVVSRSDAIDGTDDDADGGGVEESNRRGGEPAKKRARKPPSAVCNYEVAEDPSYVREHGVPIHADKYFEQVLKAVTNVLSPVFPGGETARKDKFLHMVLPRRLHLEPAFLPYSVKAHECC
The assay is described as follows: DNA polymerase inhibition, HCMV DNA pol. The settings on record: calf thymus DNA. A digest of the protocol:
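Recombinant or source enzyme not specified. HCMV DNA polymerase reaction uses activated calf thymus DNA as template/primer, 100 uM of each of three unlabeled dNTPs, and 0.5 uM rate-limiting tritium-labeled dNTP ([3H]dGTP or [3H]dTTP, as competitive substrate). The diphosphate form of the test compound is added in serial dilutions, up to 100 uM.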

Another assay has as its target T2, DNA pol α (Homo sapiens, UniProt P09884).
T2 sequence (P09884 1-1462): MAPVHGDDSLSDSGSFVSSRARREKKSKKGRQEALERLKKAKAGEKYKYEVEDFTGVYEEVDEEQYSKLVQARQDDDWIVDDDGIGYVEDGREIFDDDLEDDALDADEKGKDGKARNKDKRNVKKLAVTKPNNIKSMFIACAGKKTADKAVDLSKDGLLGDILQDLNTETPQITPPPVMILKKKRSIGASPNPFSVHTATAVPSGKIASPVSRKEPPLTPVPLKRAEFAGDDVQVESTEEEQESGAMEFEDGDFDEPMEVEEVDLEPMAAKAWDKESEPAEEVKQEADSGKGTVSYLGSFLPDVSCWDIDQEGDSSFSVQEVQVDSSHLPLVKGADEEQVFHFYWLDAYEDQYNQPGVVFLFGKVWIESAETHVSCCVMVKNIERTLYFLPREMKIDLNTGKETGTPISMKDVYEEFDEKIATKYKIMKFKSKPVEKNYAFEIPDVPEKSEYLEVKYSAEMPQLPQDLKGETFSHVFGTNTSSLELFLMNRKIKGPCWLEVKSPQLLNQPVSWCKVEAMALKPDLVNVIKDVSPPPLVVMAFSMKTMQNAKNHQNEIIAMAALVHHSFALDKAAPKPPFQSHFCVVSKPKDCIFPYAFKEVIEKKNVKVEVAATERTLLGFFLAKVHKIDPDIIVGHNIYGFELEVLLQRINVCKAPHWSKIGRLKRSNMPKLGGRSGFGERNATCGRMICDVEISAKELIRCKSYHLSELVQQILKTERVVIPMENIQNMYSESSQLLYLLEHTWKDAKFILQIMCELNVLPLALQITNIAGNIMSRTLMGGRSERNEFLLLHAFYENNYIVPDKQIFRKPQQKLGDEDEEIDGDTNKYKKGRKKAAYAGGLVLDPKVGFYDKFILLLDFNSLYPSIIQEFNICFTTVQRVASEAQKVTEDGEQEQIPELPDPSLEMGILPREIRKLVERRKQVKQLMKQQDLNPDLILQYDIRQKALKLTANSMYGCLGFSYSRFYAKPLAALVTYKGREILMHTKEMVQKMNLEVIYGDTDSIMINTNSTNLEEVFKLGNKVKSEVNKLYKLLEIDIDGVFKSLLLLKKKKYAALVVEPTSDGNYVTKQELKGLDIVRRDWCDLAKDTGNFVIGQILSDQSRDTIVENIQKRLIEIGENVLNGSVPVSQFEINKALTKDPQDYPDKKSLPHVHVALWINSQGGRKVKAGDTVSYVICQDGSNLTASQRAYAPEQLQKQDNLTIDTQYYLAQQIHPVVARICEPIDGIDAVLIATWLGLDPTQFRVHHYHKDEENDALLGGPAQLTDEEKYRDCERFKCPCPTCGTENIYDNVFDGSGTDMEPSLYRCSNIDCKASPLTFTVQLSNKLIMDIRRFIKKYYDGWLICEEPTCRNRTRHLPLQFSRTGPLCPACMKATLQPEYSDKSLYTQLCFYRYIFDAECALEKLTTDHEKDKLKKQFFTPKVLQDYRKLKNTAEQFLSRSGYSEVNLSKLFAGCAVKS
The assay is described as follows: DNA polymerase inhibition, DNA pol α. The settings on record: read-out: IC50 DNA pol α dGTP; calf thymus DNA, radiolabeled [3H]dGTP.

The next assay concerns the target DNA pol β (Homo sapiens, UniProt P06746). As to the kind of experiment: DNA polymerase inhibition, DNA pol β. The settings on record: read-out: IC50 DNA pol β dGTP; calf thymus DNA, radiolabeled [3H]dGTP.

The term IC50 denotes the concentration needed to halve the response being measured.

Read-outs that look alike come from different tables or passages of the source. Where only a bound is given, the exact number is not on record here.

With `O=C(O)P(=O)(O)O` [PFA pyrophosphate], the IC50 is 7 ± 0.7 µM on HCMV DNA pol (read-out: IC50 HCMV DNA pol dGTP, radiolabeled [3H]dGTP); 9.4 ± 6 µM at HCMV DNA pol (read-out: IC50 HCMV DNA pol dTTP, radiolabeled [3H]dTTP); 56 ± 12 µM on DNA pol α; above 100 µM at DNA pol β.
